DNMT1 block – human DNMT1 methyltransferase inhibitors, primary screen, biochemical, molecular beacon, fluorescence, HinP1I cleavage, uHTS | DNA (cytosine-5)-methyltransferase 1 (Homo sapiens), P26358 | inhibition (reported as % activation of signal), % at 10 µM | actives 0.83% (n = 360,000) | AID 588458, 2011; in the data active = inhibition above about 50%
SUMO1 PPI mod – modulators of SUMO1 protein-protein interactions, primary screen, biochemical, uHTS; Small ubiquitin-related modifier 1 (Homo sapiens), P63165; SUMO1 binding to a labelled peptide, TR-FRET, 1 h; inhibition, % at 20 µM; actives 0.33% (n = 360,000); AID 602429, 2012; in the data active = inhibition above about 37%
Target sequence (P63165 whole entry, looked up): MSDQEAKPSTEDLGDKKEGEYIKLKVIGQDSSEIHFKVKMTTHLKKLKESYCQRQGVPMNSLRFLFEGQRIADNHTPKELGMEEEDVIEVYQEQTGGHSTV
STEP block – STEP phosphatase inhibitors, primary screen, biochemical, fluorescence intensity, uHTS | Tyrosine-protein phosphatase non-receptor type 5 (Homo sapiens), P54829 | recombinant STEP, OMFP fluorogenic substrate | inhibition, % at 20 µM | actives 0.25% (n = 360,000) | AID 588621, 2011;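 active = inhibition at 20 µM, scaled per plate between control wells, above about 37%, limit read from the data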
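Material: STEP (striatal-enriched tyrosine phosphatase) enzyme, cell-free; Compound dosing: 20 µM single dose in 1% DMSO; Technique: fluorescence read at 480 nm ex / 540 nm em; Times: reaction 20 min, ambient temperature; Medium: 50 mM Bis-Tris pH 6.0 with 2.5 mM DTT and 0.005% Tween 20; Also added: OMFP at 25 µM.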
Scp1 inh – Scp-1 phosphatase inhibitors, primary screen, biochemical, colorimetric, uHTS | actives 0.88% (n = 340,000) | inhibition, % at 20 µM | AID 493091, 2011 | Carboxy-terminal domain RNA polymerase II polypeptide A small phosphatase 1 (Homo … | Recombinant Scp1, phosphopeptide, malachite green phosphate absorbance;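 active = inhibition above about 50% at 20 µM, limit read from the data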
Target sequence (Q9GZU7 76-261 limits assumed): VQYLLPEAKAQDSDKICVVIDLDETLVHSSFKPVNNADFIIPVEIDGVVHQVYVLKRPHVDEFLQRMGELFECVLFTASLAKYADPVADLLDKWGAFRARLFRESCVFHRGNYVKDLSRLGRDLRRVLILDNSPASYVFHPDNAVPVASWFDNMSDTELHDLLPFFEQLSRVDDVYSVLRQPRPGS
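Material: truncated SCP-1 phosphatase (76-261aa) / Buffer or medium: 50 mM Tris acetate pH 5.5, 0.005% Tween-20, 10 mM MgCl2 / Compound dosing: one concentration, 20 µM, with 1.0% DMSO / Incubation: 45 min room-temperature reaction, 5 min colour, 30 min stabiliser / Detection: colorimetric free-phosphate detection, absorbance 630 nm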
GRK2 aptamer HTS – compounds blocking aptamer binding on GRK2 – biochemical, human GRK2, bead flow cytometry, HTS, primary screen. Beta-adrenergic receptor kinase 1 (Homo sapiens), P25098. FAM-aptamer displacement from GRK2. inhibition of aptamer binding, % at 10 µM. actives 0.59% (n = 330,000). AID 488847, 2010;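 active = inhibition of aptamer binding above 40%, roughly 3 SD of noise, on plates passing a quality check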;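 also: median bead fluorescence of bound FAM aptamer so fluorescent compounds give negative values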
LMPTP inh – LMPTP phosphatase inhibitors, primary screen, biochemical, fluorescence intensity, uHTS | Low molecular weight phosphotyrosine protein phosphatase (Homo sapiens), P24666 | recombinant LMPTP-A, OMFP fluorogenic substrate | inhibition, % at 20 µM | actives 0.22% (n = 360,000);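 active = compounds that cut the enzyme signal by at least half of the control window in the single-dose screen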
Target sequence (P24666 whole entry, looked up): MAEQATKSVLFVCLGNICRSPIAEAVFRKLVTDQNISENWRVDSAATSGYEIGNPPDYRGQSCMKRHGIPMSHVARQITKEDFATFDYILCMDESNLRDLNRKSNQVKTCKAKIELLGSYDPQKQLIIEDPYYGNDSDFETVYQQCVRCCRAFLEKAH
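Test system – LMPTP-A enzyme · Amount – LMPTP-A at 0.625 nM final in the reaction · Buffer or medium – Bis-Tris pH 6.0, DTT, detergent · Reagent – OMFP 400 µM · Doses – single 20 µM dose · Schedule – reaction 50 min, room temperature, dark · Detection – fluorescence intensity of OMFP turnover product · Evaluation – percent inhibition versus substrate-only and uninhibited controls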
Scp-1 conf – Scp-1 phosphatase inhibitors, retest, confirmation, biochemical, colorimetric, single concentration. recombinant SCP-1 catalytic domain, phosphate release, malachite green absorbance. actives 61% (n = 2,500). inhibition, % at 20 µM. shares compounds with Scp1 inh
Scp-1 MG ctr – colorimetric readout interference by compounds, confirmation, artefact control for Scp-1 inhibitor project, biochemical, single concentration; 2,500 tested, under 10 active; apparent inhibition (interference), % at 20 µM; Colorimetric interference counterscreen, malachite green absorbance 630 nm; shares compounds with Scp1 inh;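 also: compounds added after enzyme reaction finished so only phosphate colour detection is probed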
Scp-1 Tm shift – Scp-1 binding by thermal shift, confirmation, orthogonal assay for Scp-1 inhibitor project, biophysical, differential scanning fluorimetry | shares compounds with Scp1 inh | Recombinant SCP1, Sypro Orange thermal shift Tm | thermal shift relative to vanadate control, % at 40 µM | actives 25% (n = 1,500);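 active = substances whose mean melting-temperature shift, as a percentage of the reference inhibitor's shift, reaches about 5.3%, limit read from the data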
Numbers stand for hits; i = inactive; nt = no result given; ! = not active in a repeat. In the library only some 2.1% were active in any assay of this set; here they are far more common.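 The calls were made as follows, unless noted: active = inhibition of at least 30% at 20 µM; inactive = the rest.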

SMILES	DNMT1 block	SUMO1 PPI mod	STEP block	Scp1 inh	GRK2 aptamer HTS	LMPTP inh	Scp-1 conf	Scp-1 MG ctr	Scp-1 Tm shift
Cc1[nH]c2ccccc2c1C1=CC(=O)C=CC1=O	i	i	i	i	nt	i	nt	nt	nt
CCOc1ccc(-c2cn[nH]c2N)cc1	i	i	i	i	i	i	nt	nt	nt
O=C(O)c1ccc(COc2ccccc2/C=C2\NC(=O)N(Cc3ccc(F)cc3)C2=O)cc1	i	i	i	63.0	i	i	66.3	i	i
CC(=O)Nc1ccc(NC(=O)CSc2nc(N)c(NC(=O)c3ccccc3F)c(=O)[nH]2)cc1	i	i	i	52.6	i	i	48.8	i	i
COC(=O)[C@]12CCCCC=C1N(Cc1ccccc1)C(=O)[C@H](CC(=O)N1CCC(c3ccccc3)CC1)C2	nt	i	nt	nt	nt	i	nt	nt	nt
CC1CCCC(NC(=O)CSc2ccc(F)cc2)C1C (stereo not given)	i	i	i	i	i	i	nt	nt	nt
CC(=O)N1CCc2cc(NC(=O)C3(C)CCN3Cc3ccc(C(C)C)cc3)ccc21 (stereo not given)	i	i	i	nt	nt	i	nt	nt	nt
CCCN1C(=O)c2cc(C(=O)O)ccc2C1O (stereo not given)	i	i	i	i	i	i	nt	nt	nt
CN(C)S(=O)(=O)c1ccc(C(=O)NCC[N+]2(C)CCCCCC2)o1	i	i	i	68	i	i	i	i	nt
CCCCNC(=O)c1nc(-c2cccnc2OC)oc1-c1ccc(Cl)cc1	nt	i	nt	nt	nt	i	nt	nt	nt
CCC1CCCCN1S(=O)(=O)c1ccc2[nH]c(=O)ccc2c1 (stereo not given)	i	i	i	58	i	i	49	i	i
CCSc1nc2c([nH]1)c(=O)n(C)c(=S)n2C	i	i	i	61.0	nt	i	75.5	i	i
N#C/C(=C\c1ccc[nH]1)C(=O)Nc1ccccc1[N+](=O)[O-]	i	i	i	55	i	i	64	i	5.3
COc1ccc(OC)c(NC(=O)CN(C)CC(=O)Nc2ccccc2Cl)c1	i	i	i	58	i	i	i	i	nt
CCCCn1c(N)c(N(CCOC)C(=O)c2cc(-c3ccco3)nc3ccccc23)c(=O)[nH]c1=O	i	i	i	58	i	i	67	i	i
Cn1c(N)c(C#N)c(-c2ccccc2)c(C#N)c1=O	i	i	i	nt	nt	i	nt	nt	nt
O=C(O)COc1ccc2c(c1)O/C(=C\c1ccco1)C2=O	69	i	77	75	i	i	70	i	7.5
OC(c1ccc(F)cc1)c1ncc(-c2ccc3ccccc3c2)[nH]1 (stereo not given)	i	i	i	nt	nt	i	nt	nt	nt
COc1ccc(Cc2n[nH]c(=O)c3ccccc23)cc1OC	i	i	i	i	i	i	nt	nt	nt
CC(C(=O)NC1CCCC1)n1c(C2CC2)nc2ccccc21 (stereo not given)	nt	i	nt	nt	nt	i	nt	nt	nt
O=C(Nc1ccc2c(c1)C(=O)NC2=O)c1cccc(C(F)(F)F)c1	i	i	i	88	i	i	53	i	i
CCOc1ccc(S(=O)(=O)NCc2ccccc2Cl)cc1C(N)=O	i	i	i	i	i	i	i	i	nt
Cc1ccc2nc(SCC(=O)N(CC(C)C)c3c(N)n(Cc4ccccc4)c(=O)[nH]c3=O)[nH]c2c1	i	i	i	88.3	i	i	i	i	nt
O=C(Cn1c(=O)cnc2ccccc21)Nc1cc(Cl)ccc1N1CCOCC1	i	i	i	53	i	i	48	i	i
CCOC(=O)C1(C)CCN1C(=O)c1ccc(F)c(Cl)c1 (stereo not given)	i	i	i	nt	nt	i	nt	nt	nt
SMILES	DNMT1 block	SUMO1 PPI mod	STEP block	Scp1 inh	GRK2 aptamer HTS	LMPTP inh	Scp-1 conf	Scp-1 MG ctr	Scp-1 Tm shift
C[n+]1ccccc1/C=N/O	i	i	i	52!	i	i	i	i	nt
Cc1cccc(Nc2ncc3c(n2)CC(c2ccco2)CC3=O)c1 (stereo not given)	i	i	i	86	i	59	i	i	nt
O=C1c2ccccc2C(=O)N1Nc1ccc([N+](=O)[O-])cc1[N+](=O)[O-]	i	i	i	52	i	i	46	i	i
COC(=O)c1ccc(C)c(NC(=O)CSc2sc3c(O)cc(=O)[nH]c3c2C#N)c1	i	i	i	68	i	i	53	i	12
CCn1cc(C(=O)NC(C)C23CC4CC(CC(C4)C2)C3)cn1 (stereo not given)	i	i	i	i	i	i	nt	nt	nt
CC(C)=CCC[C@H](C)C[C@@H]1CC2=C(C(=O)OC(C)(C)O2)[C@@H](c2ccc(F)cc2)O1	nt	i	nt	nt	nt	i	nt	nt	nt
CCCS(=O)(=O)NC(=O)C1(C)CCCN(C(=O)c2ccccc2OC(F)(F)F)C1 (stereo not given)	i	i	i	nt	nt	i	nt	nt	nt
COc1ccccc1Nc1c([N+](=O)[O-])cc(C)cc1[N+](=O)[O-]	i	i	i	i	i	i	nt	nt	nt
Cc1cc(C=O)c(C)n1-c1cccc(C(=O)O)c1	i	i	i	53	i	i	52	i	i
Cc1n[nH]c(=S)n(NC(=O)CC(=O)Nn2c(=S)[nH]nc(C)c2=O)c1=O	i	i	i	i	i	i	nt	nt	nt
O=C(CCN1C(=O)/C(=C/c2ccc(Cl)cc2)SC1=S)Nc1cccc(C(=O)O)c1	i	i	i	89	i	i	66	i	9.7
Cc1cc(C)c(S(=O)(=O)NCCSCc2ccco2)c(C)c1	i	i	i	53.3	i	i	i	i	nt
O=C1c2cccc3c(O)ccc(c23)C(=O)N1c1ccc(Cl)cc1	i	i	i	i	i	i	nt	nt	nt
O=C(CNC(=O)c1ccc2c(c1)OCCO2)N/N=C/c1ccco1	i	i	i	i	i	i	nt	nt	nt
CCCCNC(=O)C1(C)CCCCN1Cc1ccc(OCc2ccccc2)cc1 (stereo not given)	i	i	i	nt	nt	i	nt	nt	nt
N#Cc1ccc(NC(=S)N2CCC3CC2c2cc(-c4ccc5c(c4)OCO5)ccc23)cc1 (stereo not given)	i	i	i	nt	nt	i	nt	nt	nt
